Assay outcomes (PubChem)
proCasp3 act = activators of human procaspase-3 | P42574 | recombinant procaspase-3 D3A, Ac-DEVD-pNA absorbance 405 nm | activation, % at 8.5 µM | actives 0.11% (n = 330,000) | AID 463141;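 active means activation above the mean of all tested compounds plus 3 SD, cut at about 21% in these data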;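 further: 0% = DMSO alone and 100% = DMSO wells spiked with extra 5 µM PC-3 D3A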
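material = Procaspase-3 D3A mutant | probe or stimulus = Ac-DEVD-pNA | compound = single dose, 8.5 µM nominal compound, 0.8% DMSO | timing = 1 h preincubation, 2 h reaction | measured by = 405 nm absorbance of p-nitroaniline, reads at 0 and 120 min | benchmarks = DMSO-only low control, 5 µM PC-3 D3A high control | repeats = singlicate, each compound tested once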
proCasp7 act = counter-screen: procaspase-7 (human) activation; recombinant procaspase-7, Ac-DEVD-pNA absorbance 405 nm; D23A/D198A/D206A triple mutant, cannot self-cleave; scale: DMSO 0, 5 µM enzyme 100; activation, % at 8.5 µM; actives 0.093% (n = 330,000); AID 463210;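 active means percent activation above the screen-wide mean plus 3 SD, cut at about 25% in these data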
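Material: Procaspase-7 triple mutant (PC-7 D3A) | Quantity: 2 µM procaspase-7 mutant as dispensed | Reagent: DEVD-pNA substrate | Times: 1 h preincubation, 2 h reaction | Technique: 405 nm absorbance of p-nitroaniline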
PKA-R2B activ = PKA-R2B complex activation; P22694+P31323; PKA-R2B holoenzyme dissociation, Cy5-IP20 fluorescence polarization; R2B truncated from residue 108, S112A mutant; 0% DMSO only, 100% 113 µM cGMP; activation, % at 11.4 µM; actives 0.079% (n = 340,000); AID 504700;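 active means activation above a cutoff set at the mean over all compounds plus 3 SD, cut at about 18% in these data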;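 further: higher means more holoenzyme dissociation and a rise in polarization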
Target sequence (P31323 whole entry, looked up, other chains not shown, the tested form may be a part): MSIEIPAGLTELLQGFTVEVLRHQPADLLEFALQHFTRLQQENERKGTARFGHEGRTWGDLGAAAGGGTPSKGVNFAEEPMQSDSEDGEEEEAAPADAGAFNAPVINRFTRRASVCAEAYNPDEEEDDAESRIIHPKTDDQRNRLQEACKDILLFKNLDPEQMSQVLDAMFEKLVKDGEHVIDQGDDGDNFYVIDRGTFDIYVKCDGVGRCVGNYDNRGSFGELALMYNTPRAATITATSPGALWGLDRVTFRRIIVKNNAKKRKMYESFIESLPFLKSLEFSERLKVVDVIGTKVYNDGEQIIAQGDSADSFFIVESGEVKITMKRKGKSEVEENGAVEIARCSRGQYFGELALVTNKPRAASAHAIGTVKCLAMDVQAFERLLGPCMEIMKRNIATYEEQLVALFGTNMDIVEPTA
PKA-R1A activ = activators of PKA-R1A complex; actives 0.083% (n = 340,000); activation, % at 11.4 µM; PKA-R1A dissociation, Cy5-IP20 fluorescence polarization; scaled: DMSO 0%, 113 µM cGMP 100%; P00514+P68181;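 active means percent activation above the mean of all tested compounds plus 3 SD, cut at about 19% in these data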;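 further: higher means more PKAc released from R1A so a rise in polarization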
Starred values were filed as active, the others as inactive. An excerpt weighted towards active compounds, which were near 0.29% of everything screened.

How did COc1ccccc1Nc1nc2ccc(C)cc2cc1C#N do in these assays?
proCasp3 act: 16.1; proCasp7 act: 5.8; PKA-R2B activ: -5.3; PKA-R1A activ: -11.7

What do the screens show for `COc1cc2c(cc1OC)C(C)N(C(=O)c1cc3c(s1)-c1c(C)cccc1OC3)CC2` (stereo not given)?
proCasp3 act: 9.0; proCasp7 act: 21.6; PKA-R2B activ: 4.0; PKA-R1A activ: -0.4

Results for COc1cc(Nc2ncnc(N)n2)cc(OC)c1 ?
proCasp3 act: -9.0; proCasp7 act: 0.1; PKA-R2B activ: -1.3; PKA-R1A activ: -6.8

Results for CCCc1nc2sc3c(=O)[nH]cnc3c2c2c1CCCC2 ?
proCasp3 act: -3.1; proCasp7 act: -2.9

What do the screens show for `O=C(N/N=C/c1ccc(OC(F)F)cc1)c1ccc(CSc2nc3ccccc3[nH]2)cc1`?
proCasp3 act: 10.0; proCasp7 act: -7.2; PKA-R2B activ: 3.9; PKA-R1A activ: -3.8

Results for O=C(NN1C(=O)NC2(CCCCC2)C1=O)c1ccc(-c2ccccc2Cl)o1 ?
proCasp3 act: -10.2; proCasp7 act: 13.1; PKA-R2B activ: 2.0; PKA-R1A activ: 1.0

What do the screens show for `Cn1c(SCC(=O)N2CCCC2)nc2c(c1=O)SCC2`?
PKA-R2B activ: 2.3; PKA-R1A activ: -4.8

Results for Fc1cc(NCc2ccccc2)nc(NCc2ccccc2)n1 ?
proCasp3 act: -5.5; proCasp7 act: -8.8; PKA-R2B activ: -4.3; PKA-R1A activ: -5.6

Results for CC(CCc1ccccc1)NCc1ccncc1 (stereo not given) ?
proCasp3 act: 0.7; proCasp7 act: -12.6; PKA-R2B activ: -7.2; PKA-R1A activ: -10.3

How did CCOC(=O)C1(Cc2ccccc2Cl)CCN(S(C)(=O)=O)CC1 do in these assays?
proCasp3 act: 13.0; proCasp7 act: 2.0; PKA-R2B activ: -20.1; PKA-R1A activ: -5.1

What do the screens show for `Cc1ccc(CNC(=O)/C(C#N)=C\c2ccc(N(C)C)cc2)cc1`?
proCasp3 act: 21.8*; proCasp7 act: -54.3

Results for CC1(C)Cc2c(c(N3CCOCC3)nc3sc(C(=O)Nc4ccc(Cl)cc4)c(N)c23)CO1 ?
proCasp3 act: -13.0; proCasp7 act: -20.5; PKA-R2B activ: 3.4; PKA-R1A activ: 5.0

Results for COc1ccccc1NC(=O)N1CCc2c([nH]c3ccccc23)C1C(F)(F)F (stereo not given) ?
proCasp3 act: 7.3; proCasp7 act: 5.5; PKA-R2B activ: -9.9; PKA-R1A activ: 1.7

What do the screens show for `O=C(CCC1CCCC1)Nc1cccn(Cc2ccccc2Br)c1=O`?
proCasp3 act: 11.9; proCasp7 act: 4.6; PKA-R2B activ: 2.5; PKA-R1A activ: -3.1

What do the screens show for `O=C(CN1C2=NCCCN2c2ccccc21)c1cccs1`?
proCasp3 act: 5.7; proCasp7 act: 3.4; PKA-R2B activ: 0.2; PKA-R1A activ: -9.0

Results for c1ccc(-c2nc(C3CCCCC3)c3sccc3n2)cc1 ?
proCasp3 act: 2.9; proCasp7 act: -3.3; PKA-R2B activ: -3.0; PKA-R1A activ: -11.6

How did O=[N+]([O-])c1cccc(C2CC(c3ccccc3)=NN2c2ccccc2)c1 (stereo not given) do in these assays?
proCasp3 act: 6.1; proCasp7 act: -5.3; PKA-R2B activ: -4.1; PKA-R1A activ: -16.0

How did CCOC(=O)C1CCCN(C(=O)c2cnn3c(C(F)F)cc(-c4ccc(C)cc4)nc23)C1 (stereo not given) do in these assays?
proCasp3 act: -1.2; proCasp7 act: 4.4; PKA-R2B activ: 2.1; PKA-R1A activ: -4.3

What do the screens show for `Cc1cccc(C(=O)OCC(=O)NN2C(=O)NC3(CCCCC3)C2=O)c1`?
proCasp3 act: 4.9; proCasp7 act: -2.2; PKA-R2B activ: 4.2; PKA-R1A activ: 11.1

Results for Cc1c(O)ccc2c(CN3CCN(CCO)CC3)cc(=O)oc12 ?
proCasp3 act: 18.6; proCasp7 act: 19.3; PKA-R2B activ: -7.7; PKA-R1A activ: -6.2

How did N=c1c2c(ncn1CCCO)Oc1c(ccc3ccccc13)C2c1ccccc1 (stereo not given) do in these assays?
proCasp3 act: 12.2; proCasp7 act: 9.2; PKA-R2B activ: -10.8; PKA-R1A activ: -10.3

Results for COCCNC(C(=O)Nc1ccc([N+](=O)[O-])cc1Br)c1ccccc1 (stereo not given) ?
proCasp3 act: 1.1; proCasp7 act: 0.0; PKA-R2B activ: -8.3; PKA-R1A activ: 14.6

How did Cc1cc(NCCN2CCOCC2)n2nc(C)c(-c3ccccc3)c2n1 do in these assays?
proCasp3 act: -1.8; proCasp7 act: 6.5; PKA-R2B activ: -11.0; PKA-R1A activ: -12.7
